ChEMBL document CHEMBL5252546, “Salutaxel, a Conjugate of Docetaxel and a Muramyl Dipeptide (MDP) Analogue, Acts as Multifunctional Prodrug That Inhibits Tumor Growth and Metastasis” (J Med Chem, 2018)
Calls of active or inactive are those of the source. No cut-off for these calls is given here.

What was measured:
[1] = Toxicity in BALB/c mouse injected with mouse 4T1 cells assessed as body weight loss at 5.7 mg/kg,iv in presence of compound 5b administrated once per week for 4 weeks; type: organism-based; details: in vivo, 672 h
[2] = system: 4T1; assay: Antitumor activity against mouse 4T1 cells implanted in BALB/c mouse assessed as decrease in tumor MMP9 expression level at 5.7 mg/kg,iv administrated once per week for 4 weeks in presence of MDA-205 by western blot assay; type: functional, organism-based
How it was run: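 Tumour-bearing BALB/c mice (4T1 cells into mammary fat pad) given iv saline vehicle or test agents once weekly for 4 weeks. Tumours excised and probed by western blot for MMP9, MMP2 and NOD1, β-actin as loading control. Bands averaged over five mice per group; representative of two independent experiments.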

[3] = system: 4T1; assay: Antitumor activity against mouse 4T1 cells implanted in BALB/c mouse assessed as decrease in tumor MMP9 expression level at 5.7 mg/kg,iv administrated once per week for 4 weeks by western blot assay; type: functional, organism-based
How it was run: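 4T1 cells injected into mammary fat pads of BALB/c mice. Saline vehicle or test article given iv once weekly for 4 weeks. Spleen, lung and tumor lysates immunoblotted for MMP2/MMP9 with β-actin as loading control. Bands averaged over five mice per group, representative of two independent experiments.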

[4] = Cmax in male Beagle dog at 1 mg/kg,iv measured upto 24 hrs; type: ADME, organism-based, Canis lupus familiaris; set-up: dose 1 mg/kg, time < 24 hrs, route iv; details: in vivo
How it was run: (§1)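 Beagle dogs were given a single iv infusion at 1, 2 or 4 mg/kg. Plasma parent drug and released docetaxel were followed over time. Cmax, Tmax, AUC, MRT, t1/2, CL and Vss were reported by sex and for all dogs combined.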

[5] = Drug concentration in rat brain assessed as docetaxel concentration at 4 mg/kg,iv measured after 24 hrs; type: ADME, organism-based; details: in vivo
How it was run: (§2)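 Rats received 4 mg/kg iv. Parent drug and released docetaxel were assayed in tissues and plasma from the first sampling at 0.25 h to 24 h. The lower limit of quantitation was 200 ng/g.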

[6] = system: MDA-MB-231; assay: Antitumor activity against human MDA-MB-231 cells xenografted with BALB/c mouse assessed as inhibition of tumor growth at 10 mg/kg,iv administrated once per week for 3 weeks; type: functional, organism-based
How it was run: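 BALB/c nu/nu mice given subcutaneous human tumour cells in the right flank; dosing began at about 100–120 mm3 mean volume; iv once weekly for 3 weeks, with equimolar parent drug as positive control; tumour volume and weight measured; n = 8, mean ± SEM, ANOVA and Student's t test.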

[7] = AUC (0-t) in male Beagle dog at 1 mg/kg,iv measured upto 24 hrs; type: ADME, organism-based, Canis lupus familiaris; set-up: dose 1 mg/kg, time < 24 hrs, route iv; details: in vivo
How it was run: (§3)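 Single iv dose: rats 2, 4 or 8 mg/kg by intravenous injection; Beagle dogs 1, 2 or 4 mg/kg by intravenous infusion. Plasma concentration–time data were analysed by sex and pooled. Reported parameters: Cmax, Tmax, AUC0−t, AUC0−∞, MRT0−∞, t1/2, CL, Vss, given as mean ± SD.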

[8] = AUC (0-infinity) in rat at 2 mg/kg,iv measured upto 24 hrs; type: ADME, organism-based; set-up: dose 2 mg/kg, time < 24 hrs, route iv; details: in vivo; how it was run: as §3
[9] = system: 4T1; assay: Antitumor activity against mouse 4T1 cells implanted in BALB/c mouse assessed as decrease in MMP9 mRNA expression in lung at 20 mg/kg,iv administrated qd for 2 days by qRT-PCR analysis; type: functional, organism-based; details: time 2.0 day
How it was run: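 Day 19 after 4T1 implantation, mice randomised into five groups; iv vehicle or 20 mg/kg plus ip C12-iE-DAP (50 μg/mouse) and MDP (100 μg/mouse) once daily for 2 days; killed after 48 h; lung mRNA for MMP8, MMP9, PROK2, S100A8, S100A9 and IL-1β by qPCR; mean ± SEM.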

[10] = system: MDA-MB-231; assay: Antiproliferative activity against human MDA-MB-231 cells assessed inhibition of cell growth incubated for 72 hrs by SRB assay; type: functional, cell-based; details: MDA-MB-231, 72 h
[11] = Volume of distribution at steady state in rat at 2 mg/kg,iv measured upto 24 hrs; type: ADME, organism-based; details: in vivo, read-out: Vdss
[12] = Drug metabolism in rat hepatocytes assessed as MDA-205 metabolite formation at 20 uM incubated for 180 mins; type: ADME, cell-based, Hepatocyte; details: 3 h
[13] = Toxicity in BALB/c mouse injected with mouse 4T1 cells assessed as decrease in body weight at 20 mg/kg,iv administrated once per week for 4 weeks; type: organism-based; set-up: scale not given: the % may be the effect or the level left; details: in vivo, 672 h
[14] = Drug metabolism in rat urine assessed as metabolite docetaxel formation at 4 mg/kg,iv measured after 24 hrs; type: ADME, organism-based; details: in vivo
[15] = AUC (0-infinity) in female Beagle dog at 2 mg/kg,iv measured upto 24 hrs; type: ADME, organism-based, Canis lupus familiaris; set-up: time < 24 hrs, dose 2 mg/kg, route iv; details: in vivo; how it was run: as §3
[16] = MRT (0 to infinity) in Beagle dog at 1 mg/kg,iv measured upto 24 hrs; type: ADME, organism-based, Canis lupus familiaris; details: in vivo
[17] = target: Cytochrome P450 2C19 (Homo sapiens, UniProt P33261); assay: Inhibition of CYP2C19 in human liver microsomes using probe substrate at 0.1 to 100 uM in presence of NADPH; type: ADME, Microsome; details: dose 0.1-100 µM
Sequence of Cytochrome P450 2C19 (P33261 whole entry): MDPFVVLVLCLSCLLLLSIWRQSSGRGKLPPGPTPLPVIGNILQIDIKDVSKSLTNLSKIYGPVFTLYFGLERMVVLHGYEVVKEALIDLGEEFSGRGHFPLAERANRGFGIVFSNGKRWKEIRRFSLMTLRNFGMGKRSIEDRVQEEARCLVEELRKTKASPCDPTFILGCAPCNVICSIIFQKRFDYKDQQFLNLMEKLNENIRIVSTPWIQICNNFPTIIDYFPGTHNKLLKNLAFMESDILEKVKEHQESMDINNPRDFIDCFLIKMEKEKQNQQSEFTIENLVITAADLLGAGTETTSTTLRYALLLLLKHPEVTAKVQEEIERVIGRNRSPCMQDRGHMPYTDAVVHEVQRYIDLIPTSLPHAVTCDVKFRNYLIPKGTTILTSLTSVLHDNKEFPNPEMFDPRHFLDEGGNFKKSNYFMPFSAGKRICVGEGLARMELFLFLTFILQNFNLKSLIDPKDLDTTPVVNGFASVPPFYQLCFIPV

[18] = Cmax in rat at 8 mg/kg,iv measured upto 24 hrs; type: ADME, organism-based; set-up: time < 24 hrs, dose 8 mg/kg, route iv; details: in vivo
How it was run: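 Rats were given a single iv injection at 2, 4 or 8 mg/kg. Plasma parent drug and released docetaxel were followed over time. Cmax, Tmax, AUC, MRT, t1/2, CL and Vss were reported for males, females and all animals combined.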

[19] = Tmax in rat at 8 mg/kg,iv measured upto 24 hrs; type: ADME, organism-based; details: in vivo
[20] = Drug distribution in rat small intestine at 4 mg/kg,iv measured by 0.25 hrs; type: ADME, organism-based; details: in vivo; how it was run: as §2
[21] = target: Cytochrome P450 1A2 (Homo sapiens, UniProt P05177); assay: Inhibition of CYP1A2 in human liver microsomes using probe substrate at 0.1 to 100 uM in presence of NADPH; type: ADME, Microsome; details: dose 0.1-100 µM
Sequence of Cytochrome P450 1A2 (P05177 whole entry): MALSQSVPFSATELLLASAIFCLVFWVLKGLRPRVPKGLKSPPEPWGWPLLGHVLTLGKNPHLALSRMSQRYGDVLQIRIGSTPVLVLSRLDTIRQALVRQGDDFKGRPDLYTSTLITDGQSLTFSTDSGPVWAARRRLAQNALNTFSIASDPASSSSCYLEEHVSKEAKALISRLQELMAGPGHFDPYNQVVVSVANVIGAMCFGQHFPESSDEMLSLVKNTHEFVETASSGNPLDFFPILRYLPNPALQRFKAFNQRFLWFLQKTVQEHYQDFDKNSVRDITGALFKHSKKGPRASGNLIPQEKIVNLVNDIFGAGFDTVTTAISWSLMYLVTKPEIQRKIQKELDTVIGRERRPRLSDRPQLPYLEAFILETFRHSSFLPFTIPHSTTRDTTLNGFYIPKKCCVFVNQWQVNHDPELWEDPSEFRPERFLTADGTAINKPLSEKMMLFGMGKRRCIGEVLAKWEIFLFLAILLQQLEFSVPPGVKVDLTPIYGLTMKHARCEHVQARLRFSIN

[22] = Drug concentration in rat brain at 4 mg/kg,iv measured after 24 hrs; type: ADME, organism-based; details: in vivo; how it was run: as §2
[23] = system: COLO 205; assay: Antiproliferative activity against human COLO 205 cells assessed inhibition of cell growth incubated for 72 hrs by SRB assay; type: functional, cell-based; details: COLO 205, 72 h
[24] = Chronic toxicity in male Sprague-Dawley rat at 2 to 8 mg/kg,iv administered once per week for 30 days; type: organism-based; details: in vivo, 720 h, dose 2-8 mg/kg, time 30 day
How it was run: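 Long-term toxicity: rats given iv 2, 4 or 8 mg/kg and dogs 3, 6 or 18 mg/kg once weekly over 30 days; toxicokinetics recorded; highest non-severely toxic dose determined by sex.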

[25] = Prodrug conversion in mouse tumor implanted with mouse 4T1 cells assessed as Tmax of docetaxel at 4 mg/kg,iv measured upto 72 hrs; type: ADME, organism-based, Neoplasm; details: in vivo
[26] = Cmax in male Beagle dog at 2 mg/kg,iv measured upto 24 hrs; type: ADME, organism-based, Canis lupus familiaris; set-up: dose 2 mg/kg, time < 24 hrs, route iv; details: in vivo; how it was run: as §1
[27] = system: 4T1; assay: Antitumor activity against mouse 4T1 cells implanted in BALB/c mouse assessed as decrease in spleen MMP2 expression level at 5 to 20 mg/kg,iv administrated once per week for 4 weeks by western blot assay; type: functional, organism-based; details: dose 5-20 mg/kg
How it was run: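 4T1 fat-pad model in BALB/c mice, iv once weekly for 4 weeks; MMP9, MMP2 and NOD1 in spleen, lung and tumour by western blot, β-actin loading control; bands averaged over five mice per group, representative of two independent experiments.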

[28] = Drug metabolism in rat bile assessed as metabolite MDA-205 formation at 4 mg/kg,iv measured after 24 hrs; type: ADME, organism-based; details: in vivo
[29] = Half life in male rat at 4 mg/kg,iv measured upto 24 hrs; type: ADME, organism-based; details: in vivo

## CC(=O)O[C@@]12CO[C@@H]1C[C@H](O)[C@@]1(C)C(=O)[C@H](O)C3=C(C)[C@@H](OC(=O)[C@H](O)[C@@H](NC(=O)OC(C)(C)C)c4ccccc4)C[C@@](O)([C@@H](OC(=O)c4ccccc4)[C@H]21)C3(C)C [DOCETAXEL ANHYDROUS]
[1]
  Activity: Non-Toxic
[2]
  Activity: inactive
[3]
  Activity: inactive

## CC(=O)O[C@@]12CO[C@@H]1C[C@H](O)[C@@]1(C)C(=O)[C@H](O)C3=C(C)[C@@H](OC(=O)[C@H](OC(=O)CCC(=O)NCCCC[C@H](NC(=O)CC[C@@H](NC(=O)[C@H](C)NC(=O)/C=C/c4ccc(F)cc4Cl)C(N)=O)C(=O)O)[C@@H](NC(=O)OC(C)(C)C)c4ccccc4)C[C@@](O)([C@@H](OC(=O)c4ccccc4)[C@H]21)C3(C)C
[4]
  Cmax: 3740 ng/mL
[5]
  Drug uptake: Not Active
[6]
  inhibition: Active
[7]
  AUC(0-t) at 24 h: 1590 ng·h/mL
[8]
  AUC(0-inf): 5230 ng·h/mL
[9]
  Activity: Active
[10]
  IC50: 16.3 nM
[11]
  Vd: 0.071 L/kg
[12]
  Drug metabolism: Metabolite_Detected
[13]
  Activity: 8%
[14]
  Drug metabolism: Metabolite_Detected
[15]
  AUC(0-inf): 7020 ng·h/mL
[16]
  MRT inf: 15.2 min
[17]
  inhibition (INH): Not Active
[18]
  Cmax: 62.2 µg/mL
[19]
  Tmax: 4.98 min
[20]
  Drug uptake: Active
[21]
  inhibition (INH): Not Active
[22]
  Drug uptake: Active
[23]
  IC50: 16.3 nM
[24]
  Activity: Toxic
[25]
  Tmax: 30 min
[26]
  Cmax: 10800 ng/mL
[27]
  Activity: inactive
[28]
  Drug metabolism: Metabolite_Detected
[29]
  half-life: 10.7 min
